Experiments:
[1] = AUC (0 to infinity) in Sprague-Dawley rat model of streptozotocin-induced diabetes mellitus at 10 mg/kg, po by HPLC method; format: ADME, organism-based; design: time infinity, dose 10 mg/kg, route oral; conditions: in vivo
Method in brief: (§1)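 Sprague-Dawley rats: diabetes induced by STZ 65 mg/kg i.p. in citrate buffer pH 4.5 (fasting glucose >11.1 mM at day 7). Insulin group received protamine zinc insulin 5 U/kg s.c. twice daily for 4 weeks. On day 35, overnight-fasted rats got GLB 10 mg/kg orally in 0.5% CMC-Na. Plasma GLB measured by HPLC with fluorescence detection (ex 308/em 360 nm). Non-compartmental analysis; n=6-7.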

[2] = Apparent oral volume of distribution in Sprague-Dawley rat model of streptozotocin-induced diabetes mellitus at 10 mg/kg, po by HPLC method; format: ADME, organism-based; design: dose 10 mg/kg, route oral; conditions: in vivo; method in brief: as §1
[3] = Half life in normal Sprague-Dawley rat liver microsomes at 4 uM after 60 mins; format: ADME
Method in brief: (§2)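 Liver microsomes (0.5 mg/mL protein) from control, STZ-diabetic or insulin-treated diabetic rats, 0.01 M phosphate buffer pH 7.4, 4 μM GLB (methanol <1%); 5 min preincubation at 37 °C, started with NADPH regenerating system. Stopped with 1 M HCl at 0, 5, 15, 30, 45, 60 min. GLB depletion measured by HPLC-fluorescence. AUC by linear trapezoid; Clapp = initial dose/AUC0-t; t1/2 = 0.693/terminal slope. Triplicate incubations; 4-5 rats.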

[4] = Drug excretion in normal Sprague-Dawley rat bile at 10 mg/kg, po by HPLC method; format: ADME, organism-based; design: dose 10 mg/kg, route oral; conditions: read-out: Drug excretion
Method in brief: (§3)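 STZ-diabetic (65 mg/kg i.p.), insulin-treated or control rats were dosed with GLB 10 mg/kg orally on day 35 after overnight fast. Urine and feces were collected in metabolic cages at 6-h intervals to 36 h. For bile, the common bile duct was cannulated under pentobarbital and bile collected to 12 h. GLB measured by HPLC-fluorescence and expressed as % of dose.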

[5] = Half life in insulin treated streptozotocin-induced diabetes mellitus Sprague-Dawley rat liver microsomes at 4 uM after 60 mins; format: ADME; method in brief: as §2
[6] = Drug excretion in bile of Sprague-Dawley rat model of streptozotocin-induced diabetes mellitus at 10 mg/kg, po by HPLC method; format: ADME, organism-based; design: dose 10 mg/kg, route oral; conditions: read-out: Drug excretion; method in brief: as §3
[7] = Apparent oral volume of distribution in insulin treated Sprague-Dawley rat model of streptozotocin-induced diabetes mellitus at 10 mg/kg, po by HPLC method; format: ADME, organism-based; design: dose 10 mg/kg, route oral; conditions: in vivo; method in brief: as §1
[8] = AUC (0 to infinity) in insulin treated Sprague-Dawley rat model of streptozotocin-induced diabetes mellitus at 10 mg/kg, po by HPLC method; format: ADME, organism-based; design: dose 10 mg/kg, route oral, time infinity; conditions: in vivo; method in brief: as §1
[9] = Oral clearance in Sprague-Dawley rat model of streptozotocin-induced diabetes mellitus at 10 mg/kg, po by HPLC method; format: ADME, organism-based; design: dose 10 mg/kg, route oral; conditions: in vivo; method in brief: as §1
[10] = AUC (0 to t) in insulin treated Sprague-Dawley rat model of streptozotocin-induced diabetes mellitus at 10 mg/kg, po by HPLC method; format: ADME, organism-based; design: dose 10 mg/kg, route oral; conditions: in vivo; method in brief: as §1
[11] = Drug excretion in normal Sprague-Dawley rat urine at 10 mg/kg, po by HPLC method; format: ADME, organism-based; design: dose 10 mg/kg, route oral; conditions: read-out: Drug excretion; method in brief: as §3
Liver microsome [12] = assay: Apparent hepatic clearance in normal Sprague-Dawley rat liver microsomes assessed per mg protein at 4 uM after 60 mins; format: ADME; conditions: 1 h; method in brief: as §2
[13] = Drug excretion in urine of insulin treated Sprague-Dawley rat model of streptozotocin-induced diabetes mellitus at 10 mg/kg, po by HPLC method; format: ADME, organism-based; design: dose 10 mg/kg, route oral; conditions: read-out: Drug excretion; method in brief: as §3
[14] = AUC (0 to 60 mins) in streptozotocin-induced diabetes mellitus Sprague-Dawley rat liver microsomes at 4 uM after 60 mins; format: ADME; design: dose 4 uM, time < 1 hr; method in brief: as §2
[15] = Tmax in Sprague-Dawley rat model of streptozotocin-induced diabetes mellitus at 10 mg/kg, po by HPLC method; format: ADME, organism-based; design: dose 10 mg/kg, route oral; conditions: in vivo
Method in brief: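 Rats given STZ 65 mg/kg i.p. in citrate buffer pH 4.5 (controls got buffer); diabetic if fasting glucose >11.1 mM at day 7; insulin group got protamine zinc insulin 5 U/kg s.c. twice daily for 4 weeks. On day 35, overnight-fasted rats dosed orally with 10 mg/kg in 0.5% CMC-Na; plasma by ethyl acetate extraction, HPLC fluorescence (ex 308/em 360 nm); non-compartmental analysis; n=6-7, mean ± S.D.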

Liver microsome [16] = assay: Drug metabolism in normal Sprague-Dawley rat liver microsomes assessed as compound level at 4 uM after 60 mins (reference value: 2.06 +/- 0.12 ug/ml); format: ADME; conditions: 1 h
[17] = Mean residence time in insulin treated Sprague-Dawley rat model of streptozotocin-induced diabetes mellitus at 10 mg/kg, po by HPLC method; format: ADME, organism-based; design: dose 10 mg/kg, route oral; conditions: in vivo; method in brief: as §1
Liver microsome [18] = assay: Apparent hepatic clearance in streptozotocin-induced diabetes mellitus Sprague-Dawley rat liver microsomes assessed per mg protein at 4 uM after 60 mins; format: ADME; conditions: 1 h; method in brief: as §2
Jejunum [19] = assay: Drug absorption in streptozotocin-induced diabetes mellitus Sprague-Dawley rat jejunum at 10 ug/ml after 120 mins of in situ single-pass perfusion relative to normal rat; format: ADME, tissue-based; conditions: in vivo, 2 h
Method in brief: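 In situ single-pass jejunal perfusion in anaesthetized control and STZ-diabetic rats. The segment was preperfused with 0.9% saline at 0.2 mL/min, 37 °C, for 20 min, then perfused with K-H buffer containing GLB 10 μg/mL. Effluent was collected at 15-min intervals after a 30-min steady state. Cumulative absorption was calculated from GLB loss (HPLC); n=5.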

Jejunum [20] = assay: Drug absorption in normal Sprague-Dawley rat jejunum assessed as 200 uM BCRP inhibitor novobiocin-mediated increase in apparent effective permeability at 10 ug/ml measured at 45 mins of perfusion; format: ADME, tissue-based; design: scale not given: the % may be the effect or the level left; conditions: 0.75 h
Method in brief: (§4)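 Normal rats underwent in situ single-pass jejunal perfusion: saline preperfusion at 0.2 mL/min, 37 °C, for 20 min, then K-H buffer with GLB 10 μg/mL with or without novobiocin 50 or 200 μM. Effluent was collected every 15 min. Peff (cm/min) was calculated from GLB loss and the absorptive area of the segment; n=5.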

Jejunum [21] = assay: Drug absorption in normal Sprague-Dawley rat jejunum at 10 ug/ml in presence of 50 to 200 uM BCRP inhibitor novobiocin; format: ADME, tissue-based; conditions: in vivo; method in brief: as §4
[22] = Apparent oral volume of distribution in normal Sprague-Dawley rat at 10 mg/kg, po by HPLC method; format: ADME, organism-based; design: dose 10 mg/kg, route oral; conditions: in vivo; method in brief: as §1
[23] = Mean residence time in Sprague-Dawley rat model of streptozotocin-induced diabetes mellitus at 10 mg/kg, po by HPLC method; format: ADME, organism-based; design: dose 10 mg/kg, route oral; conditions: in vivo; method in brief: as §1
[24] = Drug excretion in feces of insulin treated Sprague-Dawley rat model of streptozotocin-induced diabetes mellitus at 10 mg/kg, po by HPLC method; format: ADME, organism-based; design: dose 10 mg/kg, route oral; conditions: faeces, read-out: Drug excretion; method in brief: as §3
[25] = Drug excretion in feces of Sprague-Dawley rat model of streptozotocin-induced diabetes mellitus at 10 mg/kg, po by HPLC method; format: ADME, organism-based; design: dose 10 mg/kg, route oral; conditions: faeces, read-out: Drug excretion; method in brief: as §3

AUC(0-inf) [1]: 15200 ng·h/mL
Vd/F [2]: 6.36 L/kg
half-life at 4 µM [3]: 0.207 h
dose excreted [4]: 0.01%
half-life at 4 µM [5]: 0.211 h
dose excreted [6]: 0.097%
Vd/F [7]: 36.8 L/kg
AUC(0-inf) [8]: 3000 ng·h/mL
CL/F [9]: 12 mL/min/kg
AUC(0-t) [10]: 2380 ng·h/mL
dose excreted [11]: 0.0042%
CLH(app) (Liver microsome [12]): 205 µL/min/mg
dose excreted [13]: 0.019%
AUC(0-t) at 1 h, 4 µM [14]: 916 ng·h/mL
Tmax [15]: 7.2 h
Drug uptake (Liver microsome [16]): 0.07 µg/mL
MRT [17]: 8.15 h
CLH(app) (Liver microsome [18]): 52 µL/min/mg
Drug absorption (Jejunum [19]): 42%
Activity (Jejunum [20]): 25%
Drug absorption (Jejunum [21]): Active
Vd/F [22]: 25.7 L/kg
MRT [23]: 9.28 h
dose excreted [24]: 50%
dose excreted [25]: 40%
Structure (SMILES): COc1ccc(Cl)cc1C(=O)NCCc1ccc(S(=O)(=O)NC(=O)NC2CCCCC2)cc1 [GLYBURIDE]

Reference: ChEMBL document CHEMBL3525979, “Combined contributions of impaired hepatic CYP2C11 and intestinal breast cancer resistance protein activities and expression to increased oral glibenclamide exposure in rats with streptozotocin-induced diabetes mellitus” (Drug Metab Dispos, 2012)
